Reference: publication PMC3698760 (Journal of the American Heart Association: Cardiovascular …, 2013)
Entries after “also recorded” stand apart in the source; their conditions may differ.

Legend:
Circular dichroism = type: physicochemical; details: CD spectra in water, 200 to 260 nm
Procedure, shortened: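 Spectra of peptides and human apoA-I (17.8 to 178 μmol/L) recorded at 25°C in a thermostatted quartz cell with 0.1 mm path length, scanning 200–260 nm. Results expressed as mean residue ellipticity (deg cm² dmol⁻¹).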

A172 human glioblastoma = experiment: Cellular cholesterol efflux in A172 human cells; type: cell-based; details: 4 hours
Procedure, shortened: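 A172 human glioblastoma cells were grown in DMEM with 10% FBS and antibiotics, then labelled with ³H‑cholesterol. Efflux ran in serum‑free medium with 0.2% BSA, 5 μmol/L T0901317 and 5 μmol/L 9‑cis‑retinoic acid, with or without 10 μmol/L probucol. Acceptor was human apoA‑I or test peptide at 20 μg/mL, or a molar dose series, for 4 h. n=4–5; mean±SD.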

[1] = test system: mouse peritoneal macrophages; experiment: Cellular cholesterol efflux in mouse peritoneal macrophages; type: cell-based; details: 20 μg/mL, 4 hours, n=4 to 5
Procedure, shortened: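 Peritoneal macrophages taken from mice injected i.p. with 2 mL 2.9% thioglycollate 90 h earlier, and selected as cells adherent after 2 h. Cells were labelled with ³H-cholesterol and kept in serum-free medium with 0.2% BSA. Efflux to 20 μg/mL acceptor was measured over 4 h.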

ABCA1 [2] = target: T1, ABCA1 (Homo sapiens, UniProt O95477); experiment: Cholesterol efflux in COS-7 cells transiently transfected with human ABCA1 cDNA; type: cell-based; details: 20 μg/mL, 4 hours, n=6 to 7
T1 sequence (O95477 whole entry): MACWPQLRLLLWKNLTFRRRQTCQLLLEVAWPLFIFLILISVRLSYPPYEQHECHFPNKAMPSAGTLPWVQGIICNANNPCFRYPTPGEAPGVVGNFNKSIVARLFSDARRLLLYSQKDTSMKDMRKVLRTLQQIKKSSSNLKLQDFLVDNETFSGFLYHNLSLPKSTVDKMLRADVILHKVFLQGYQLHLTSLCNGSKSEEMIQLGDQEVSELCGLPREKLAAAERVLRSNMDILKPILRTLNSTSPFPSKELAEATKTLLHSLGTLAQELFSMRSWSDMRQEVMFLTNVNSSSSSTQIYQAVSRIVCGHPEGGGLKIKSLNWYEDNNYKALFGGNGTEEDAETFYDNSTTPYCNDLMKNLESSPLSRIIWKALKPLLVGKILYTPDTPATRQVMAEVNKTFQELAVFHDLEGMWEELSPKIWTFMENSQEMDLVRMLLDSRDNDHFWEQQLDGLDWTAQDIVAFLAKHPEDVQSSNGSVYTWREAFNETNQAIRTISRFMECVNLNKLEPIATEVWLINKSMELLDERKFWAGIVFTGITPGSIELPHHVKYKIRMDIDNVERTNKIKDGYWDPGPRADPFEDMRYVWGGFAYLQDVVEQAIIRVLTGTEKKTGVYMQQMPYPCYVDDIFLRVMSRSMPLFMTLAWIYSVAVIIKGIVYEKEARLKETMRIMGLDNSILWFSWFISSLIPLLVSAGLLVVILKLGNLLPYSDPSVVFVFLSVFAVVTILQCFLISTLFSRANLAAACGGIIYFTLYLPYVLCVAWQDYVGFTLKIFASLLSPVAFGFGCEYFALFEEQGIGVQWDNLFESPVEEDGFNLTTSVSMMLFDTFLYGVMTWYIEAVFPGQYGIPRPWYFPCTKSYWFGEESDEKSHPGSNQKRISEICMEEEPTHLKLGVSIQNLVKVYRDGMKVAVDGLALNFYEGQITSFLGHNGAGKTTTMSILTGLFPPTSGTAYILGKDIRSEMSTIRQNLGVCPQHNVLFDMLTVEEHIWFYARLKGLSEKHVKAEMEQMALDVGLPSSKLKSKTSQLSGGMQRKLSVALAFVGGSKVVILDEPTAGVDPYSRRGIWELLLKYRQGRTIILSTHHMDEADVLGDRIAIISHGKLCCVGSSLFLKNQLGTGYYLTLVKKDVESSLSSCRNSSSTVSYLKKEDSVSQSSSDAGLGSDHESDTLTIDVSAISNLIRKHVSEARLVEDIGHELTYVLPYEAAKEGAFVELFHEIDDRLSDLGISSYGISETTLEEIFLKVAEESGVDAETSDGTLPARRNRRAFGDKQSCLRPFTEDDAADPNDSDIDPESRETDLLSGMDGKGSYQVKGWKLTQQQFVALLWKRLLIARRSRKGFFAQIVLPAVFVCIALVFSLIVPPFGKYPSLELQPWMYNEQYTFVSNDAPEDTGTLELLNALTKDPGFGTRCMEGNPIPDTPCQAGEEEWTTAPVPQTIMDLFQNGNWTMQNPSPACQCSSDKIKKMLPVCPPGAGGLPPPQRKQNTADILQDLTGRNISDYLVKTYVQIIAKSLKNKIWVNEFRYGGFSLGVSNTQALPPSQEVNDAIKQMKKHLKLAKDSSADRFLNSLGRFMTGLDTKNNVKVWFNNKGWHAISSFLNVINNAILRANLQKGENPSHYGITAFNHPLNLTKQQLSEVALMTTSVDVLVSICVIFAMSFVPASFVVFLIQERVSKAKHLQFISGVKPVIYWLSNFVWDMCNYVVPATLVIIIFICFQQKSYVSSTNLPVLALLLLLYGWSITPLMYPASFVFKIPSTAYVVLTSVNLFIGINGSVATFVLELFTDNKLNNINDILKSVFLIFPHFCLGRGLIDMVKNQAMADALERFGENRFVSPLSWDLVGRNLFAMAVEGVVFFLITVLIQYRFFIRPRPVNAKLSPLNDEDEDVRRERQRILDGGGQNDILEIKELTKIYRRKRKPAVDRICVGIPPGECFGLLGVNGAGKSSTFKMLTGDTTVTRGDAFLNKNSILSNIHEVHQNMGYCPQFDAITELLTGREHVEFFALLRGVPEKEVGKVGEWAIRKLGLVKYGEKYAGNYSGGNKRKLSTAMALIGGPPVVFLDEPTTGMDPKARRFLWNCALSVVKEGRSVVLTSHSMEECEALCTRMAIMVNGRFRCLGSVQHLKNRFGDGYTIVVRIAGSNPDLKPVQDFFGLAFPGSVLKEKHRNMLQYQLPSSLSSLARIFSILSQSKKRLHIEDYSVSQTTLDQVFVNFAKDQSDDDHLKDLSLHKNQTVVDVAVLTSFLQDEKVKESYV
Procedure, shortened: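 COS‑7 cells were kept in DMEM with 10% FBS and antibiotics and seeded at 80–90% confluence. They were transfected by lipofection with human ABCA1 cDNA in pcDNA3.1 (with ABCG1 in pEdsRed‑N1), or with mock vector. Cells were then ³H‑cholesterol labelled, and efflux was measured in serum‑free medium with 0.2% BSA.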

[3] = test system: monocyte‐derived macrophages from an ABCA1‐deficient Tangier disease patient; type: cell-based, human; details: 20 μg/mL, 4 hours, n=4
Procedure, shortened: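 Peripheral blood monocyte‑derived macrophages came from a healthy volunteer and a Tangier disease patient, with ethics approval and written consent. Cells were isolated by Lymphoprep density separation and labelled with ³H‑cholesterol. Efflux was run in serum‑free 0.2% BSA medium with or without 20 μg/mL human apoA‑I or test peptide for 4 h. n=4; mean±SD.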

ABCA1 [4] = target: T1, ABCA1; experiment: Probucol-inhibitable, ABCA1-specific cholesterol efflux in A172 cells; type: cell-based; details: probucol 10 μmol/L
Procedure, shortened: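 A172 glioblastoma cells, labelled with ³H-cholesterol, were held in serum-free 0.2% BSA medium with 5 μmol/L T0901317 and 5 μmol/L 9-cis-retinoic acid. Cells were exposed for 4 h to 20 μg/mL acceptor, with or without 10 μmol/L probucol. ABCA1-dependent efflux was taken as the probucol-inhibitable fraction.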

[5] = human whole plasma, 60 minutes at 37°C; FAMP5 0.2 to 2.0 mg/mL, ACD-FAMP5 2.0 mg/mL
Procedure, shortened: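 Human whole plasma was incubated with saline, test peptide (0.2 to 2.0 mg/mL) or acridone-labelled peptide (2.0 mg/mL) for 60 min at 37°C. Samples were run on agarose gel electrophoresis with cholesterol staining, transferred to PVDF and immunoblotted with goat anti-human apoA-I antibody. The fluorescent label was visualized on the gel under UV light.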

[6] = test system: apoE−/− mice fed a high‐fat diet; experiment: Aortic atherosclerotic lesion formation, 16-week treatment; type: in vivo; details: high-dose 50 mg/kg i.p. 3 times per week, 16 weeks; Oil Red O; mean±SD; P<0.01 vs scrambled
Procedure, shortened: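 Male apoE−/− mice, bought at six weeks, fed a high-fat diet (0.5% cholesterol, 10% fat) and dosed i.p. 3 times per week for 16 weeks: test peptide at 10 or 50 mg/kg per day, or scrambled peptide. Whole aortas were then stained with Oil Red O. Lesion area was scored by image analysis as percentage of aorta from ascending aorta to abdominal bifurcation.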

apoE‐deficient mice = experiment: Plasma lipoprotein profiles analyzed by HPLC, 16-week treatment; type: in vivo; details: 3 times a week, 16 weeks
Procedure, shortened: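 Plasma from apoE−/− mice after 16-week i.p. dosing (3 times weekly) was separated by HPLC into 20 particle-size subfractions. Each subfraction was assayed enzymatically for total cholesterol, free cholesterol, triglycerides and phospholipids; mean±SD.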

RAW264 macrophages = experiment: Ex vivo cholesterol efflux mediated by plasma HDL of treated mice; type: in vivo; details: high-dose 50 mg/kg, 16 weeks; apoB-depleted plasma, 8Br-cAMP-treated RAW264 macrophages
Procedure, shortened: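 Plasma collected after 16 weeks of i.p. treatment of high-fat-fed apoE−/− mice. ApoB-depleted plasma served as acceptor for ³H-cholesterol-labelled RAW264 macrophages. Macrophages were pretreated with 0.3 mmol/L 8Br-cAMP and kept in serum-free medium with 0.2% BSA.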

C‐reactive protein (CRP) = experiment: Plasma high-sensitive CRP by ELISA; type: in vivo; details: low (10 mg/kg) and high (50 mg/kg) doses, 16 weeks, apoE−/− mice
Procedure, shortened: (§1)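 Overnight-fasted plasma collected from high-fat-fed apoE−/− mice after 16 weeks of i.p. dosing 3 times weekly (10 or 50 mg/kg per day, or scrambled peptide). High-sensitivity CRP and MCP-1 were quantified with commercial ELISA kits.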

[7] = test system: monocyte chemoattractant protein‐1 (MCP‐1); experiment: Plasma MCP-1 by ELISA; type: in vivo; details: high dose (50 mg/kg), 16 weeks, apoE−/− mice
Procedure, shortened: as §1

[8] = high-dose 50 mg/kg per day i.p., n=7, mean±SD
[9] = low-dose 10 mg/kg per day i.p., n=5, mean±SD

In the case of H-ALEHLFTLYEKALKALEDLLKKLL-OH [FAMP5], the “α‐helical conformation (CD spectra)” value (Circular dichroism) is reported as “formed strong α‐helical conformations”, the “dose dependence of cholesterol efflux on a molar basis” value (A172 human glioblastoma; A172 cells, presence or absence of 5 μmol/L T0901317 or 9-cis-retinoic acid, n=4) is reported as “dose‐dependent induction of cholesterol efflux with saturation effects” and the “cellular cholesterol efflux: differences of terminal end modifications” value (A172 human glioblastoma; A172 cells, 20 μg/mL, n=5) is reported as “no influence by the modification of terminal ends”. For the same substance, the “effect of ABCA1 inactivation (probucol) on peptide-mediated cholesterol efflux” value (A172 human glioblastoma; probucol 10 μmol/L, 20 μg/mL) was “drastically inhibited; also recorded: not completely abolished”, the cholesterol efflux [1] was “induced cholesterol efflux significantly more than human apoA‐I” and the “cholesterol efflux after transient transfection with ABCA1 cDNA vs mock” value (ABCA1 [2]) was “significantly upregulated”. For the same substance, the “cholesterol efflux in Tangier disease macrophages vs healthy subject” value [3] was “suppressed”, the “percentage of probucol‐inhibitable, ABCA1‐specific cholesterol efflux” value (ABCA1 [4]) was “significantly higher than that in L‐4F; also recorded: significantly lower than human apoA‐I” and the “conversion of α HDL to pre‐β HDL on agarose gel electrophoresis” value [5] was “shifted the α HDL band to the pre‐β HDL position; also recorded: completely converted α HDL to pre‐β HDL”. The “relative surface area of aortic plaque lesions” value [6] was 16.2±5.0%, the “Cholesterol, CM (>80 nm)” value (apoE‐deficient mice; [8]) was 173.4 ± 24.0 mg/dL and the “Cholesterol, HDL (8 to 16 nm)” value (apoE‐deficient mice; [8]) was 20.3 ± 3.1 mg/dL. For the same substance, the “Cholesterol, LDL (16 to 30 nm)” value (apoE‐deficient mice; [8]) was 157.9 ± 32.1 mg/dL, the “Cholesterol, VLDL (30 to 80 nm)” value (apoE‐deficient mice; [8]) was 509.1 ± 73.8 mg/dL and the “Free cholesterol, CM (>80 nm)” value (apoE‐deficient mice; [8]) was 76.6 ± 13.7 mg/dL. For the same substance, the “Free cholesterol, HDL (8 to 16 nm)” value (apoE‐deficient mice; [8]) was 10.0 ± 1.1 mg/dL, the “Free cholesterol, LDL (16 to 30 nm)” value (apoE‐deficient mice; [8]) was 75.0 ± 14.1 mg/dL and the “Free cholesterol, VLDL (30 to 80 nm)” value (apoE‐deficient mice; [8]) was 213.8 ± 33.7 mg/dL. The “Phospholipids, CM (>80 nm)” value (apoE‐deficient mice; [8]) was 84.3 ± 14.2 mg/dL, the “Phospholipids, HDL (8 to 16 nm)” value (apoE‐deficient mice; [8]) was 23.1 ± 5.2 mg/dL and the “Phospholipids, LDL (16 to 30 nm)” value (apoE‐deficient mice; [8]) was 110.6 ± 26.5 mg/dL. The “Phospholipids, VLDL (30 to 80 nm)” value (apoE‐deficient mice; [8]) was 259.9 ± 44.9 mg/dL, the “Triglyceride, CM (>80 nm)” value (apoE‐deficient mice; [8]) was 22.1 ± 6.6 mg/dL and the “Triglyceride, HDL (8 to 16 nm)” value (apoE‐deficient mice; [8]) was 3.7 ± 1.3 mg/dL. The “Triglyceride, LDL (16 to 30 nm)” value (apoE‐deficient mice; [8]) was 10.4 ± 2.2 mg/dL, the “Triglyceride, VLDL (30 to 80 nm)” value (apoE‐deficient mice; [8]) was 35.8 ± 9.7 mg/dL and the “Cholesterol, CM (>80 nm)” value (apoE‐deficient mice; [9]) was 175.4 ± 40.4 mg/dL. For the same substance, the “Cholesterol, HDL (8 to 16 nm)” value (apoE‐deficient mice; [9]) was 22.0 ± 3.7 mg/dL, the “Cholesterol, LDL (16 to 30 nm)” value (apoE‐deficient mice; [9]) was 133.1 ± 16.1 mg/dL and the “Cholesterol, VLDL (30 to 80 nm)” value (apoE‐deficient mice; [9]) was 529.9 ± 135.3 mg/dL. The “Free cholesterol, CM (>80 nm)” value (apoE‐deficient mice; [9]) was 70.7 ± 14.4 mg/dL, the “Free cholesterol, HDL (8 to 16 nm)” value (apoE‐deficient mice; [9]) was 9.1 ± 0.6 mg/dL and the “Free cholesterol, LDL (16 to 30 nm)” value (apoE‐deficient mice; [9]) was 65.6 ± 6.0 mg/dL. For the same substance, the “Free cholesterol, VLDL (30 to 80 nm)” value (apoE‐deficient mice; [9]) was 220.1 ± 49.0 mg/dL, the “Phospholipids, CM (>80 nm)” value (apoE‐deficient mice; [9]) was 78.4 ± 15.3 mg/dL and the “Phospholipids, HDL (8 to 16 nm)” value (apoE‐deficient mice; [9]) was 29.1 ± 4.9 mg/dL. The “Phospholipids, LDL (16 to 30 nm)” value (apoE‐deficient mice; [9]) was 94.4 ± 10.4 mg/dL, the “Phospholipids, VLDL (30 to 80 nm)” value (apoE‐deficient mice; [9]) was 263.8 ± 53.4 mg/dL and the “Triglyceride, CM (>80 nm)” value (apoE‐deficient mice; [9]) was 26.1 ± 16.8 mg/dL. The “Triglyceride, HDL (8 to 16 nm)” value (apoE‐deficient mice; [9]) was 2.9 ± 1.2 mg/dL, the “Triglyceride, LDL (16 to 30 nm)” value (apoE‐deficient mice; [9]) was 9.5 ± 2.3 mg/dL and the “Triglyceride, VLDL (30 to 80 nm)” value (apoE‐deficient mice; [9]) was 38.1 ± 19.4 mg/dL. For the same substance, the “ex vivo cholesterol efflux mediated by HDL of treated mice” value (RAW264 macrophages) was “significant increase”, the “plasma high‐sensitive CRP levels” value (C‐reactive protein (CRP)) was “equally suppressed” and the “plasma MCP‐1 levels” value [7] was “significantly reduced”.
